From ChEMBL document CHEMBL3124932, “Design, synthesis and evaluation of genistein-O-alkylbenzylamines as potential multifunctional agents for the treatment of Alzheimer's disease” (Eur J Med Chem, 2014)

Columns and labels:
[1] = biological target: Amyloid-beta precursor protein (Homo sapiens) (UniProt P05067); assay: Inhibition of self-induced amyloid beta (1 to 42) (unknown origin) aggregation at 25 uM after 24 hrs by thioflavin T fluorescence method
Outline: (§1)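 HFIP-pretreated Aβ1-42 (25 µM final) incubated with compound (10–50 µM) in 50 mM phosphate pH 7.4 for 24 h at 37 °C, wells sealed. ThT in glycine-NaOH pH 8.5 added; fluorescence ex 446/em 490 nm. DMSO 12.5% final. Percent inhibition relative to peptide without inhibitor; triplicate, mean of 3 independent experiments.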

[2] = biological target: Butyrylcholinesterase (Rattus norvegicus) (UniProt Q9JKC1); assay: Inhibition of rat serum BuChE using butyrylthiocholine iodide as substrate at 50 uM after 15 mins by Ellman's method
Sequence of Butyrylcholinesterase (Rattus norvegicus) (Q9JKC1 as listed by the source): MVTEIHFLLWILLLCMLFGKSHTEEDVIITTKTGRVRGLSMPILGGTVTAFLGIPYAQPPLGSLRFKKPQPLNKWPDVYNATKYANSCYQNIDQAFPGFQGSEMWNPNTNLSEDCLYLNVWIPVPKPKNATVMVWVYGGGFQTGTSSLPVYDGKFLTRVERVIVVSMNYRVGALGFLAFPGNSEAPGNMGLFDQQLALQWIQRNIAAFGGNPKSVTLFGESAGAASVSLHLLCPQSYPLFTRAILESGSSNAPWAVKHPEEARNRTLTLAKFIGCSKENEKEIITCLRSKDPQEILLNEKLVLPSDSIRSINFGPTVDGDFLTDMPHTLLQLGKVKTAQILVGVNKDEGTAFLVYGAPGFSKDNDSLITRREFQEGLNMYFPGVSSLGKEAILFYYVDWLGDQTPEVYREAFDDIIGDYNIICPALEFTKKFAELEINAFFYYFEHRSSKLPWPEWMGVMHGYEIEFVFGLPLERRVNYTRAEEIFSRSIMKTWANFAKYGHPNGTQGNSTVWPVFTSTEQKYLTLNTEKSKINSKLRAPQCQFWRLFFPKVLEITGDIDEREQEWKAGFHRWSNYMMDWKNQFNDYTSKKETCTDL
Outline: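 Modified Ellman assay in phosphate buffer pH 7.4. Enzyme sources: AChE from 5% rat cortex homogenate, preincubated 5 min with iso-OMPA to block BuChE; BuChE from 25% rat serum. Substrates were acetylthiocholine or butyrylthiocholine iodide. Compounds incubated 15 min at 37 °C, then DTNB added; A405 read. IC50 derived; triplicate, 3 independent experiments; "no active" means under 5% inhibition at 50 µM.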

[3] = Antioxidant activity assessed as trolox equivalent of APPH-induced radical scavenging activity at 1 to 10 uM preincubated for 15 mins followed by AAPH challenge measured every minute for 90 minutes by ORAC fluorescence assay; assay type: functional
Outline: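 ORAC-FL in phosphate buffer pH 7.4. Samples (1–10 µM) preincubated with fluorescein (150 nM final) 15 min at 37 °C, then AAPH (12 mM final) added. Fluorescence (ex 485/em 535 nm) read each minute for 90 min. Net AUC over blank converted to Trolox equivalents using a 1–8 µM Trolox curve. Duplicates, at least 3 independent assays.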

[4] = biological target: T1, Acetylcholinesterase (Electrophorus electricus, UniProt O42275); assay: Mixed-type inhibition of electric eel AchE using acetylthiocholine as substrate after 15 mins by Lineweaver-Burk plot analysis
T1 sequence (O42275 whole entry): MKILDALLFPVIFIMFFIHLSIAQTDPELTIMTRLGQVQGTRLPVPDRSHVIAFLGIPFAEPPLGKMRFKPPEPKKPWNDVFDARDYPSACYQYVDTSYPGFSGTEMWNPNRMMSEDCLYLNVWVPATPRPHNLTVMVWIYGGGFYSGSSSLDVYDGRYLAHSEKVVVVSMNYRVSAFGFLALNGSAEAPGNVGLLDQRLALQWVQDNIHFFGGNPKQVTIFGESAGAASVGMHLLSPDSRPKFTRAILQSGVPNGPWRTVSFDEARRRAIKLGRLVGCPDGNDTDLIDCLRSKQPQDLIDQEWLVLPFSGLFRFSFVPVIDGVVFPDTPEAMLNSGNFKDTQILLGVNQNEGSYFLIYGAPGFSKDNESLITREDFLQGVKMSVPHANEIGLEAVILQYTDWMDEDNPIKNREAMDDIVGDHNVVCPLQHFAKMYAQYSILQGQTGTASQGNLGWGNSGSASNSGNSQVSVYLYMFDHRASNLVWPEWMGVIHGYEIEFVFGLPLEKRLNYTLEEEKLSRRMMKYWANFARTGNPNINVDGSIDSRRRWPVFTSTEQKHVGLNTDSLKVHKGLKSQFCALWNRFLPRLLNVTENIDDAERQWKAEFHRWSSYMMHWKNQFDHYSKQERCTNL
Outline: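 Purified eel AChE in 0.1 M phosphate pH 8.0 with DTNB. Three inhibitor concentrations preincubated with enzyme 15 min at 37 °C, then acetylthiocholine added at varied concentrations. Hydrolysis followed at 412 nm, with no-inhibitor controls. Lineweaver-Burk plots fitted by weighted least squares; slopes replotted against inhibitor concentration, Ki taken as the negative x-intercept.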

[5] = biological target: T1, Acetylcholinesterase; assay: Inhibition of electric eel AchE using acetylthiocholine iodide as substrate after 15 mins by Ellman's method
[6] = biological target: Acetylcholinesterase (Homo sapiens, UniProt P22303); assay: Inhibition of human erythrocytes AchE using acetylthiocholine iodide as substrate after 15 mins by Ellman's method
Sequence of Acetylcholinesterase (Homo sapiens, UniProt P22303) (P22303 whole entry): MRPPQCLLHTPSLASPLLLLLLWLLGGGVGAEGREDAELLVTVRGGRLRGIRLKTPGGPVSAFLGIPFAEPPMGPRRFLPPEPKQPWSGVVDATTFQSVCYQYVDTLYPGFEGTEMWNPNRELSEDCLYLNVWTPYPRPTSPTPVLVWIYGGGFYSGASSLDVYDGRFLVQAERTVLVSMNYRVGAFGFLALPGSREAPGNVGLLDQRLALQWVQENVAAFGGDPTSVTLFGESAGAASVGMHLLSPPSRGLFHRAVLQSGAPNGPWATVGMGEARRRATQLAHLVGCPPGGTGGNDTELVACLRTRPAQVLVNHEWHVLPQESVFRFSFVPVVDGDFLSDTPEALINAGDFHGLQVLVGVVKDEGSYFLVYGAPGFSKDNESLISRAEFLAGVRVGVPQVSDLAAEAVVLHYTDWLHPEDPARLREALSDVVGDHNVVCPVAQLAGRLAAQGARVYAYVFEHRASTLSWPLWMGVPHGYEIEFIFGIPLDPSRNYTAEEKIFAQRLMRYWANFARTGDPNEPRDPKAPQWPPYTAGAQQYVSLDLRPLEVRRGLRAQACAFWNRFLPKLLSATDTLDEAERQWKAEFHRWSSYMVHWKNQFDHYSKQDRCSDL

[7] = biological target: T2, Acetylcholinesterase (Rattus norvegicus, UniProt P37136); assay: Inhibition of rat cortex homogenate AchE using acetylthiocholine iodide as substrate after 15 mins by Ellman's method
T2 sequence (P37136 whole entry): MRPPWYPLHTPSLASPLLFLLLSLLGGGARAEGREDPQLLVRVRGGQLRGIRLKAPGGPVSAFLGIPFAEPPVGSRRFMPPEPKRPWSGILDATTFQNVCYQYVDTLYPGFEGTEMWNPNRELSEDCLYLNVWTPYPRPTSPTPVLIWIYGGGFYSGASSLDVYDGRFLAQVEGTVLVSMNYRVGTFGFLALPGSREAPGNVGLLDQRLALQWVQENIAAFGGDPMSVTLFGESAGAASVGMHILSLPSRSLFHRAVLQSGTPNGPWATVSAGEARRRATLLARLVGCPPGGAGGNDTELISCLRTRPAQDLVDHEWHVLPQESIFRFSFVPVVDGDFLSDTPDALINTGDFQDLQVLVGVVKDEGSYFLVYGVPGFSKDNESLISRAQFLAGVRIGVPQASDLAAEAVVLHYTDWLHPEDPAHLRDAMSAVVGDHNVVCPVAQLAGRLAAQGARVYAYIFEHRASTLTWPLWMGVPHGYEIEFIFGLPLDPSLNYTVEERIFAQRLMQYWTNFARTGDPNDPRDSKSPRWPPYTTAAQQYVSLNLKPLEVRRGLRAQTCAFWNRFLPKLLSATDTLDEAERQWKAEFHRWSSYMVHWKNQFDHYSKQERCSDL

[8] = tested on: Mus musculus; assay: Cognition enhancing effect against scopolamine-induced memory deficit in po dosed Kunming mouse assessed as increase in latency time administered 1 hr before training followed by scopolamine challenge for 7 days measured after 24 hrs by step-down passive avoidance test; assay type: functional, organism-based
Outline: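 Kunming mice, six weeks old, 18–22 g, either sex, n=10 per group. Oral dosing at 2, 6, 18 or 3, 9, 27 mg/kg in vegetable oil, 1 h before training; vehicle as negative control. Scopolamine (3 mg/kg i.p., in saline) given 30 min later. Behavioural testing after 7 days of treatment. Step-down training used a 0.5 mA, 2 s foot shock. Latency measured 24 h later, cut-off 300 s; mean ± SEM.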

[9] = biological target: Amyloid-beta precursor protein (Homo sapiens) (UniProt P05067); assay: Inhibition of Cu2+-induced amyloid beta (1 to 42) (unknown origin) aggregation at 25 uM after 24 hrs by thioflavin T fluorescence method
Outline: (§2)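 Aβ1-42 (25 µM final, HFIP-pretreated) with an equimolar amount of Cu2+ (25 µM) in HEPES pH 6.6 with 150 mM NaCl. Incubated with or without compound (10–35 µM final) 24 h at 37 °C. ThT in glycine-NaOH pH 8.5 added, fluorescence ex 446/em 490 nm. DMSO 12.5% final. Percent inhibition relative to no-inhibitor wells; triplicate, mean of 3 independent experiments.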

[10] = biological target: Amyloid-beta precursor protein (Homo sapiens) (UniProt P05067); assay: Induction of amyloid beta (1 to 42) (unknown origin) disaggregation assessed as reduction of Cu2+-induced amyloid beta fibril formation at 25 uM after 24 hrs by thioflavin T fluorescence method; design: scale not given: the % may be the effect or the level left
Outline: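 Aβ1-42 (25 µM final, HFIP-pretreated) and Cu2+ (25 µM) in HEPES pH 6.6 with 150 mM NaCl, incubated 24 h at 37 °C. Test compound (25 µM final) then added for a further 24 h at 37 °C, wells sealed. Read by ThT in glycine-NaOH pH 8.5 (ex 446/em 490 nm). DMSO 12.5% final; triplicate.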

[11] = biological target: Amyloid-beta precursor protein (Homo sapiens) (UniProt P05067); assay: Inhibition of Cu2+-induced amyloid beta (1 to 42) (unknown origin) aggregation after 24 hrs by thioflavin T fluorescence method; outline: as §2
[12] = biological target: Amyloid-beta precursor protein (Homo sapiens) (UniProt P05067); assay: Inhibition of self-induced amyloid beta (1 to 42) (unknown origin) aggregation after 24 hrs by thioflavin T fluorescence method; outline: as §1

Sequence of Amyloid-beta precursor protein (Homo sapiens) (P05067 whole entry): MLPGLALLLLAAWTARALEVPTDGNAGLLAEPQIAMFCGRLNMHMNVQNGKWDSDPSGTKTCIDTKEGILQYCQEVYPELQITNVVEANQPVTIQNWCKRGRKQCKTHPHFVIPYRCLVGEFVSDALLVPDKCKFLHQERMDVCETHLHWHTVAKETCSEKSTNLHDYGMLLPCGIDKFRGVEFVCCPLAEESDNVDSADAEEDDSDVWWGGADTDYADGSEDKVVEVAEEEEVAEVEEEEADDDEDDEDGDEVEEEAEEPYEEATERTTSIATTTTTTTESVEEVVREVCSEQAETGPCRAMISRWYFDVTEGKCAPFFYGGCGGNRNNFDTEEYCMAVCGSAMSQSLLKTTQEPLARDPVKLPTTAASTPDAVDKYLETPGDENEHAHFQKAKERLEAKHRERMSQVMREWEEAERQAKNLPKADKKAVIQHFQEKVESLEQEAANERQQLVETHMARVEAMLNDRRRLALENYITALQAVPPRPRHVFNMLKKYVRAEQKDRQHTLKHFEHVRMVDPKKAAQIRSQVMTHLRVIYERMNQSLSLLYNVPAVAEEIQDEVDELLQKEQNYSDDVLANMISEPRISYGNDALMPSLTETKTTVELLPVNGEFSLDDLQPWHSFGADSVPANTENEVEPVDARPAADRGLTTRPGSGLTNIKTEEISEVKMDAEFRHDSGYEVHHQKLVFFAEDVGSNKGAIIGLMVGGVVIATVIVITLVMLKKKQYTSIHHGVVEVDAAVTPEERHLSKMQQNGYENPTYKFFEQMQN

With `CCN(CCCCOc1ccc(-c2coc3cc(OCCCCN(CC)Cc4ccccc4OC)cc(O)c3c2=O)cc1)Cc1ccccc1OC` the inhibition [1] was 35%, the inhibition [2] was 20% and the Activity [3] was 0.3. For the same compound, the Ki [4] was 140 nM, the IC50 [5] was 140 nM and the IC50 [6] was 350 nM. For the same compound, the IC50 [7] was 90 nM, the Activity [8] was “Dose-dependent effect” and the inhibition [9] was 77.8%. For the same compound, the Activity [10] was 72.1%, the inhibition [11] was “Dose-dependent effect” and the inhibition [12] was “Dose-dependent effect”.
